Assay results taken from ChEMBL document CHEMBL3244174, “Synthesis and biological activity of some new furan quaternary salts” (J Med Chem, 1977).
Activity calls are given as the source filed them. The rule behind the calls is not given here.

Key:
Candida albicans = experiment: Antifungal activity against Candida albicans SKF 2270 assessed as growth inhibition by agar dilution method; assay type: functional
Enterococcus faecalis = experiment: Antibacterial activity against Streptococcus faecalis ATCC 10541 assessed as growth inhibition after 24 hrs by dilution tube method; assay type: functional; conditions: ATCC 10541, 24 h
Summary of the method: (§1)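 Broth tube dilution in Tryptone Soya Broth, duplicate tubes at each concentration. MIC (μg/ml) was the highest dilution preventing visible growth. Nitrofurantoin run under the same conditions.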

Staphylococcus aureus = experiment: Antibacterial activity against Staphylococcus aureus ATCC 6538 assessed as growth inhibition after 24 hrs by dilution tube method; assay type: functional; conditions: ATCC 6538, 24 h; summary of the method: as §1
Klebsiella pneumoniae = experiment: Antibacterial activity against Klebsiella pneumoniae ATCC 10031 assessed as growth inhibition after 24 hrs by dilution tube method; assay type: functional; conditions: ATCC 10031, 24 h; summary of the method: as §1
Histoplasma capsulatum = experiment: Antifungal activity against Histoplasma capsulatum RNSH Hi-70 1/2 assessed as growth inhibition by agar dilution method; assay type: functional
[1] = tested on: Trichophyton mentagrophytes; experiment: Antifungal activity against Trichophyton mentagrophytes A-280 USPHS assessed as growth inhibition by agar dilution method; assay type: functional
Microsporum canis = experiment: Antifungal activity against Microsporum canis VM-200 USPHS assessed as growth inhibition by agar dilution method; assay type: functional
Escherichia coli = experiment: Antibacterial activity against Escherichia coli 114 assessed as growth inhibition after 24 hrs by dilution tube method; assay type: functional; conditions: Escherichia coli, 114, 24 h; summary of the method: as §1
Salmonella typhi = experiment: Antibacterial activity against Salmonella typhi 115 assessed as growth inhibition after 24 hrs by dilution tube method; assay type: functional, Salmonella enterica subsp. enterica serovar Typhi; conditions: Salmonella enterica, 115, 24 h
Summary of the method: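 Dilution tube method in Tryptone Soya Broth; MIC (μg/ml) taken as highest dilution preventing visible growth; duplicates at every concentration; nitrofurantoin reference run under same conditions.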

Trichophyton rubrum = experiment: Antifungal activity against Trichophyton rubrum 252 CSTM assessed as growth inhibition by agar dilution method; assay type: functional
Rodentolepis nana = experiment: Anthelmintic activity against viable ova stage of Hymenolepis nana infected in rat assessed as decrease in intestinal worm load at 250 mg/kg, po measured on day 3; assay type: functional, organism-based; set-up: dose 250 mg/kg
Summary of the method: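 Young male rats (25–30 g, University of Freiburg strain) infected with 200 viable ova, then given a single 250 mg/kg oral dose. Worms from each rat's small intestine collected and scored on day 3. A mean score of 0–10% of control taken as active.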

[2] = tested on: Nippostrongylus brasiliensis; experiment: Anthelmintic activity against larvae stage of Nippostrongylus brasiliensis infected in rat assessed as decrease in worm load at 250 mg/kg, po administered on day 8 post infection; assay type: functional, organism-based; set-up: dose 250 mg/kg
Summary of the method: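 Young male rats (25–30 g, University of Freiburg strain), 3 per compound, infected with 500 infective larvae; single 250 mg/kg oral dose on day 8. Worm loads of treated and control groups compared; 90% deparasitization taken as active. Whitlock–Bliss technique as modified by Steward.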

Pseudomonas aeruginosa = experiment: Antibacterial activity against Pseudomonas aeruginosa ATCC 10145 assessed as growth inhibition after 24 hrs by dilution tube method; assay type: functional; conditions: ATCC 10145, 24 h; summary of the method: as §1
[3] = tested on: Agrobacterium tumefaciens; experiment: Antibacterial activity against Agrobacterium tumefaciens NRRL B-36 assessed as growth inhibition after 24 hrs by dilution tube method; assay type: functional; conditions: NRRL B-36, 24 h; summary of the method: as §1
[4] = tested on: Mycobacterium tuberculosis; experiment: Antibacterial activity against Mycobacterium tuberculosis H37Rv assessed as growth inhibition by serial dilution method; assay type: functional
Summary of the method: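 M. tuberculosis H37Rv maintained on Lowenstein–Jensen medium; tested in Youman's medium by serial dilution.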

Cryptococcus neoformans = experiment: Antifungal activity against Cryptococcus neoformans 103 assessed as growth inhibition by agar dilution method; assay type: functional
[5] = Acute toxicity in ip dosed mouse; assay type: organism-based; conditions: in vivo
Summary of the method: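 Mice dosed intraperitoneally; LD50 determined.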

Nannizzia gypsea = experiment: Antifungal activity against Microsporum gypseum 153 CSTM assessed as growth inhibition by agar dilution method; assay type: functional

Compound | MIC (Candida albicans) [µg/mL] | MIC (Enterococcus faecalis) [µg/mL] | MIC (Staphylococcus aureus) [µg/mL] | MIC (Klebsiella pneumoniae) [µg/mL] | MIC (Histoplasma capsulatum) [µg/mL] | MIC [1] [µg/mL] | MIC (Microsporum canis) [µg/mL] | MIC (Escherichia coli) [µg/mL] | MIC (Salmonella typhi) [µg/mL] | MIC (Trichophyton rubrum) [µg/mL] | Activity (Rodentolepis nana) | Activity [2] | MIC (Pseudomonas aeruginosa) [µg/mL] | MIC [3] [µg/mL] | MIC [4] [µg/mL] | MIC (Cryptococcus neoformans) [µg/mL] | LD50 [5] [mg/kg] | MIC (Nannizzia gypsea) [µg/mL]
C[N+](C)(CCCCOc1c(Br)cc(Br)cc1Br)Cc1ccc(Br)o1.[Br-] | > 200 | 25 | 5 | 7.5 | 50 | > 200 | > 200 | > 200 | 100 | > 200 | inactive | inactive | 5 | 50 | 50 | 25 | 37.5 | > 200
Cc1cc(OCCCC[N+](C)(C)Cc2ccc(Br)o2)c(C(C)C)cc1Cl.[Br-] | 50 | 7.5 | 2.5 | 2.5 | > 200 | 50 | 75 | > 200 | > 200 | > 200 | inactive | inactive | 2.5 | 25 | 7.5 | 25 | 25 | 50
Cc1cc(OCCCCC[N+](C)(C)Cc2ccc(Br)o2)c(C(C)C)cc1Cl.[Br-] | > 200 | 5 | 2.5 | 2.5 | 100 | 100 | 100 | 100 | 50 | > 200 | inactive | inactive | 2.5 | 10 | 10 | 10 | 37.5 | > 200
C[N+](C)(CCCCCCOc1c(Br)cc(Br)cc1Br)Cc1ccc([N+](=O)[O-])o1.[Br-] | > 200 | 25 | 10 | 5 | 25 | > 200 | 100 | 200 | 100 | 100 | inactive | inactive | 2.5 | 25 | 10 | 100 | 75 | 100
C[N+](C)(CCCCCOc1c(Br)cc(Br)cc1Br)Cc1ccc(Br)o1.[Br-] | > 200 | 7.5 | 2 | 1.5 | 100 | > 200 | > 200 | 100 | 50 | > 200 | inactive | inactive | 2 | 25 | 10 | 25 | 25 | > 200
Cc1cc(OCCCC[N+](C)(C)Cc2ccc([N+](=O)[O-])o2)c(C(C)C)cc1Cl.[Br-] | > 200 | 25 | 7.5 | 5 | > 200 | > 200 | > 200 | > 200 | > 200 | > 200 | inactive | inactive | 1.5 | 25 | 10 | 25 | 75 | > 200
C[N+](C)(CCCCCCOc1c(Br)cc(Br)cc1Br)Cc1ccc(Br)o1.[Br-] | > 200 | 5 | 2 | 1.5 | 25 | > 200 | 100 | 100 | 50 | > 200 | inactive | inactive | 1.5 | 7.5 | 10 | 25 | 25 | > 200
Cc1cc(OCCCCC[N+](C)(C)Cc2ccc([N+](=O)[O-])o2)c(C(C)C)cc1Cl.[Br-] | > 200 | 10 | 10 | 2.5 | 100 | > 200 | 100 | > 200 | 50 | 100 | inactive | inactive | 2.5 | 25 | 5 | 25 | 50 | 100
Cc1cc(OCCCCCCCC[N+](C)(C)Cc2ccc([N+](=O)[O-])o2)c(C(C)C)cc1Cl.[Br-] | > 200 | 3 | 2 | 2 | > 200 | > 200 | > 200 | > 200 | > 200 | > 200 | – | – | 1 | 4 | 7.5 | 4 | – | > 200
Cc1cc(OCCCCCCCCCCCC[N+](C)(C)Cc2ccc([N+](=O)[O-])o2)c(C(C)C)cc1Cl.Cc1ccc(S(=O)(=O)[O-])cc1 | > 200 | 200 | 200 | 200 | > 200 | > 200 | > 200 | > 200 | > 200 | > 200 | – | – | 50 | > 200 | 100 | 100 | – | > 200
C[N+](C)(CCCCCCCCCCCCCCOc1c(Br)cc(Br)cc1Br)Cc1ccc(Br)o1.Cc1ccc(S(=O)(=O)[O-])cc1 | > 200 | 100 | 100 | 100 | > 200 | > 200 | 200 | > 200 | 200 | > 200 | – | – | 50 | 200 | 200 | 200 | – | > 200
